Experimental data: the EternaBench riboswitch data

System: MS2 coat protein
Test: apparent Kd, MS2 coat protein; higher = weaker binding; RNA-MaP array; FMN 200 µM where present
Procedure, shortened: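 The apparent Kd is reported as the median of filtered per-cluster binding-curve fits. To get these curves, designs transcribed by stalled E. coli RNA polymerase on Illumina sequencing-chip clusters were titrated with SNAP-549-labelled MS2 coat protein from 0.7 or 1.5 nM, doubling to 3 µM. Titrations were run without and then with constant ligand in 100 mM Tris-HCl pH 7.5, 80 mM KCl, 4 mM MgCl2, BSA, DTT, yeast tRNA and Tween-20, and green signal was normalised to red-channel RNA signal and control-cluster median Fmax.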

[1] = designed as: OFF switch for flavin mononucleotide, no ligand
[2] = ligand present: flavin mononucleotide, designed as: OFF switch for flavin mononucleotide
[3] = designed as: ON switch for flavin mononucleotide, no ligand
[4] = ligand present: flavin mononucleotide, designed as: ON switch for flavin mononucleotide

| Sequence | apparent Kd [1] | apparent Kd [2] | apparent Kd [3] | apparent Kd [4] |
| --- | --- | --- | --- | --- |
| CCGGAAAGGAAGGAUAUGCUAGACGAAAGUCUAGCAGAAGGUCCUACAUGAGGAUCACCCAUGUGUCCUACCGG | 47.2 nM | 60.5 nM |  |  |
| AAAAAACAUGAGGAUCACCCAUGUAAAAAAAUCGCAGGAUAUAAGGUCGCGAAAGCGACCUUAGAAGGGCGAUCCU |  |  | 267 nM | 78.1 nM |
| AAAAAACAUGAGGAUCACCCAUGUCAGGAUAUUCGAAAAAAAAAAAAAAAAAAAAAAAGGAGAAGGGACGAAAA | 60.1 nM | 50 nM |  |  |
| ACACGGUAUGUAGGAUAUGCAUAGCAUUGCUAUGCAGAAGGACAUGAGGAUCACCCAUGUAUGUAUUCCAUACUAAUCCCGUGU | 5.49 nM | 5.58 nM |  |  |
| UUUUAACAUGAGGAUCACCCAUGUCGUUCAAAUCAAGGAUAUCAAGCGUGUGCGCACGCUUGAGAAGGUGAAGCUC |  |  | 54.2 nM | 191 nM |
| CCCAGCUAUGUGAGGAUAUUCACAUCGAUGGUAGUGAAGAAGGCACAUGAGGAUCACCCAUGUUGGUUGCCGAU | 19.4 nM | 28.7 nM |  |  |
| CCCGUGUUAGGAUAUACGGCACACCCGCCAGCGGGUAUAUAGUAGAAGGAACAUGAGGAUCACCCAUGUAUAGC | 16.1 nM | 46.6 nM |  |  |
| UAUUGAUAAUAUUUUAACAUGAGGAUCACCCAUGUCGCUAGACAGGAUAUAUUUUAUUUGUUUAAGUAGAAGGGUCGUAGAUUU |  |  | 200 nM | 152 nM |
| UGGAUGUGGGUUCCACAUGAGGAUCACCCAUGUACCGAUGAGAGAAGGCGCGCUGGAUCACAGGGCGAGGAUAUCUACAUUCAA | 6.06 nM | 13.1 nM |  |  |
| UCGUAUAAGGGCAUUACACAUGAGGAUCACCCAUGUACGUUAGAGGAUAUGCAUUUCAGUCGAACGUAGAAGGCUAGAGAAGGG | 117 nM | 100 nM |  |  |
| GGGCCGUAGUAGAAGGGAUAUACGAUAGGUAUAUCAGGAUAUACAUGAGGAUCACCCAUGUUCUAACAGUGAUGGUCCUCCCUA | 173 nM | 374 nM |  |  |
| ACGUAUCAUGUAGGAUAUGGCCCAGGAACUUGGUCAGAAGGACAUGAGGAUCACCCAUGUAGAGUAUGUUAGGAUGACGUAUGC | 92.9 nM | 173 nM |  |  |
| GUGACGAAUGUAGGAUAUGCUGAGGAAUACUCAGCAGAAGGACAUGAGGAUCACCCAUGUCAUCCUUAUAAUGAAUAACGUCAC | 13.8 nM | 18.3 nM |  |  |
| UGCAUGUAAGGAUAUGCAUCCGCCAAAGAACCGGCGCCACAGCAGAAGGUACAUGAGGAUCACCCAUGUGUCCC | 15.1 nM | 29.1 nM |  |  |
| GACUGAUUGUAGAAGGUACUUGAAAAUAUUUAAUAACUCAUGUGACAUGAGGAUCACCCAUGUAGUAAGGAUAUACAUAUCACA |  |  | 198 nM | 91 nM |
| UCCAAACUUGGACUUGGUGGUGCAUAGGAUAUCCUUGGACAUGAGGAUCACCCAUGUACAACUGUGGAGAAGGGUGCAGGGCCU |  |  | 427 nM | 91.3 nM |
| ACCAUGUAAGGAUAUGCGCGGCCCUAAAUCAAUGAGCAAGCGCAGAAGGUACAUGAGGAUCACCCAUGUCACCG | 16.6 nM | 51.4 nM |  |  |
| CACUGCAAUGUAGGAUAUCGACUGGAUAACAGUCGAGAAGGACAUGAGGAUCACCCAUGUCAUCCUAAUAAUAAAUAAGCAGUG | 15.3 nM | 19.1 nM |  |  |
| UGUGUGAGACAGGAUAUGCUGGUUGUGUGGCGGGUAGAAGGGUCUACAUGAGGAUCACCCAUGUGGCCGGUUGG | 22 nM | 22.8 nM |  |  |
| ACCGUAUGAACAUGAGGAUCACCCAUGUAAACGGAAACGAAUGAGGAUAUCGAUAGCAAAGCUAUCGAGAAGGCAUGGGACGGU |  |  | 64.5 nM | 26.8 nM |
| AUUAAACAUGAGGAUCACCCAUGUAAUAAUAUGGGAGGAUAUGCGAAUUUAAUUAUUUAAGCAGAAGGCCUAAUUA |  |  | 63 nM | 19.2 nM |
| CUAUUGGUAACAGGAUAUAUGAGUCCUACAUGAGGAUCACCCAUGUAGGUGAUCAAACAUGAUUAGUAGAAGGGUUACCAAUAG |  |  | 40.9 nM | 8.8 nM |
| UUUUGGUAAGGAUAUGCGUAGAUCUCGGAAACGAGAUCUACGCAGAAGGUACAUGAGGAUCACCCAUGUUGAUU | 24.2 nM | 83.3 nM |  |  |
| GCGUCAGAAUUAAUUGUGACAGACAGAAGGCAAUAGUUCAUGUCAGACAUGAGGAUCACCCAUGUUGAGGAUAUGUAUUGACAC | 5.62 nM | 5.65 nM |  |  |

| Sequence | apparent Kd [1] | apparent Kd [2] | apparent Kd [3] | apparent Kd [4] |
| --- | --- | --- | --- | --- |
| UUUUUGUCAGGAUAUCGUUAAUUUAAUUGUUUGUAUUAGUUCGAGAAGGGACAUGAGGAUCACCCAUGUUUUUU | 23.9 nM | 39.6 nM |  |  |
| UAUUAACACGAAGGAUAUGCUUACAUGAGGAUCACCCAUGUAUGUAUAUUGAUCCAGAUUUUUGAGCAGAAGGUCGUGAGUAAA | 35.3 nM | 141 nM |  |  |
| GUAGCAUACCGAGGAUAUUCUUAUAAUAAAUAAACAUGAGGAUCACCCAUGUGGCGAAAGCCAAGGGAGAAGGCGGAAUGCUAC |  |  | 87.7 nM | 20.1 nM |
| UGUUGUAUUACAGGAUAUCUAUUAGUUUUAGUUAGAGAAGGGUAUUCACAUGAGGAUCACCCAUGUAUAUACGAGGAAGUUGUG |  |  | 44.1 nM | 49.1 nM |
| CAUACAGUAGUUAGGAUAUUGCAACGUACACGGAACGAGAAGGGACAUGAGGAUCACCCAUGUAGAUUGUAAAG | 21.8 nM | 21.1 nM |  |  |
| CAGCGAAAGUAGAAGGCAGUACUGUUACAGUACUGAGGAUAUACAUGAGGAUCACCCAUGUAAUAAAGCUGGAAAUAUAUAAUU | 6.41 nM | 7.33 nM |  |  |
| UCCUCACAUGAGGAUCACCCAUGUGAGGAUAUCAGCGCGUACGGGUUUCCGUAGUGUUUGAGAAGGCAUUUGGG | 16.6 nM | 29 nM |  |  |
| AAAAAAAAAAGCUAGGAUAUCCAAAAAAAAACAUGAGGAUCACCCAUGUAAAAAAAAAAAAAAUGGGAGAAGGAGCAAAAAAAAAA |  |  | 52.4 nM | 26.9 nM |
| CUUAGACAUGAGGAUCACCCAUGUGAGGAUAUGAUGCGAUCGUCGAAAGACGAUAGCAUCAGAAGGCACAUAUG | 132 nM | 301 nM |  |  |
| ACGAAACAUGAGGAUCACCCAUGUGCUUAAAGUGUAGGAUAUGGGAUAGCCUAGGUAGUCUCAGAAGGGCACCAAU |  |  | 45.1 nM | 22.5 nM |
| AUAAAAGUGACAUGAGGAUCACCCAUGUGAAUUAGUAGUAGCAGAAGGCACGUGGGAAGACCAAGUGAGGAUAUGUAACUUUAG |  |  | 625 nM | 59.2 nM |
| CUGAGCAAUCAAGGAUAUCACGUCGAUUAGACGUGAGAAGGUGAUCAUUACAUGAGGAUCACCCAUGUAUUACAUGGAGCUCAG |  |  | 1370 nM | 365 nM |
| UUUAUGUCAGGAUAUGAUUAGAUCUACUUCGGUAGAUCUAAUCAGAAGGGACAUGAGGAUCACCCAUGUAGUUU | 111 nM | 226 nM |  |  |
| UGUCGGAGCAGAGGAUAUUACAUGAGGAUCACCCAUGUAUGAACCAAUAGCUGAAAACAGCAAUGUAAGAAGGCUGCUCCGACA | 11.5 nM | 176 nM |  |  |
| GAUACACAUGAGGAUCACCCAUGUUAGGAUAUUAGCGGGAAAGCUGUCAGACAGUCGAUGAGAAGGAACAGGAG | 32.5 nM | 31.6 nM |  |  |
| GAAAACGGAGAGGAUAUUUGAGAUCAAAGCUCCAAAGAAGGCUCCACAUGAGGAUCACCCAUGUGGUCUUCAAU | 14.6 nM | 107 nM |  |  |
| CUACAUGAGGAUCACCCAUGUGCACGCCAGAUCGGUGUGCGCAGAAGGGCCAUGGAGAAAGCCAGGCAGGAUAUGCAAAGGGCU |  |  | 353 nM | 162 nM |
| AAAAAAAAAGUAGAGGAUAUCCAAAUGGCUACAUGAGGAUCACCCAUGUGAAGAAAAGCACAUGAGGAGAAGGCUACAAAAAAAAA |  |  | 26.7 nM | 13.5 nM |
| UGCUAAUUGUAGAAGGGUGACAUGAGGAUCACCCAUGUUCACAUGCGAUUUACGGCGCAUGUUCCACAGGAUAUACAGUUGAGU |  |  | 342 nM | 60.1 nM |
| CCCACGAAAGUCGAACGAUGUAGGAGAAGGACAAUAACAUGACAUGAGGAUCACCCAUGUGCCAUGUAGGAUAUCCUACAUGGG | 7.86 nM | 7.78 nM |  |  |
| CUCGUGUCGGAGGAUAUCCAGCGCGAAAAUAAAGGAGAAGGCCGCACAUGAGGAUCACCCAUGUAACAUGGUCC | 56.2 nM | 76.4 nM |  |  |
| CUGUGGGCCAUAGGAUAUGCGCAGAAUUAGCAAGCAGAAGGGUGGAUCGUACAAUAAUAACUACAUGAGGAUCACCCAUGUGCU |  |  | 360 nM | 39.6 nM |
| UGUUCUAUGUAGAAGGCCCAUAUCUGUACUUAGGGAGGAUAUACAUGAGGAUCACCCAUGUGUAGAGCUGGUGGACUGGACAGC | 20.9 nM | 32.5 nM |  |  |
| GUAGCUACAUGAGGAUCACCCAUGUAGGAUAUCGCUAUUGUAAUCAUGUUACAUGAUUACAAUAGCGAGAAGGACGUUAGCUAC | 6.5 nM | 7.16 nM |  |  |
